In BindingDB's records for doi:10.1016/j.bmcl.2005.08.013 (Kosan Biosciences, 2005):

Biological target: Heat shock protein HSP 90-alpha (Homo sapiens, UniProt P07900)
Assay: Binding affinity for human heat shock protein 90 in scintillation proximity assay
Outline: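 Purified full-length human Hsp90 was used as the target protein. Binding was measured by scintillation proximity assay.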

Kd, > 100 µM:
CO[C@H]1C=CC=C(C)C(=O)Nc2cc(O)c(N=CCN(C)C)c(c2O)C[C@@H](C)C[C@H](OC)[C@H](O)[C@@H](C)/C=C(\C)[C@@H]1OC(=O)c1ccc[nH]1 [1H-Pyrrole-2-carboxylic acid (E)-(8R,10R,15S,20S)-19-(2-dimethylamino-ethylamino)-13-(S)-hydroxy-8,14-dimethoxy-4,12,16-trimethyl-10-(S)-methyl-3,20,22-trioxo-2-aza-bicyclo[16.3.1]docosa-1(21),4,6,10,18-pentaen-9-yl ester], CO[C@H]1C=CC=C(C)C(=O)Nc2cc(O)c(N=CCN(C)C)c(c2O)C[C@@H](C)C[C@H](OC)[C@H](O)[C@@H](C)/C=C(\C)[C@@H]1OC(=O)c1cnc[nH]1 [3H-Imidazole-4-carboxylic acid (E)-(8R,10R,15S,20S)-19-(2-dimethylamino-ethylamino)-13-(S)-hydroxy-8,14-dimethoxy-4,12,16-trimethyl-10-(S)-methyl-3,20,22-trioxo-2-aza-bicyclo[16.3.1]docosa-1(21),4,6,10,18-pentaen-9-yl ester], CO[C@H]1C=CC=C(C)C(=O)Nc2cc(O)c(N=CCN(C)C)c(c2O)C[C@@H](C)C[C@H](OC)[C@H](O)[C@@H](C)/C=C(\C)[C@@H]1OC(=O)N(C)N [N-Methyl-hydrazinecarboxylic acid (4E,6Z)-(13S,14S,17R,19S)-19-(2-dimethylamino-ethylamino)-13-(S)-hydroxy-8,14-dimethoxy-4,12,16-trimethyl-10-(R)-methyl-3,20,22-trioxo-2-aza-bicyclo[16.3.1]docosa-1(21),4,6,10,18-pentaen-9-yl ester], CO[C@H]1C=CC=C(C)C(=O)Nc2cc(O)c(N=CCN(C)C)c(c2O)C[C@@H](C)C[C@H](OC)[C@H](O)[C@@H](C)/C=C(\C)[C@@H]1OC(=O)NN [Hydrazinecarboxylic acid (4E,6Z)-(13S,14S,17R,19S)-19-(2-dimethylamino-ethylamino)-13-(S)-hydroxy-8,14-dimethoxy-4,12,16-trimethyl-10-(R)-methyl-3,20,22-trioxo-2-aza-bicyclo[16.3.1]docosa-1(21),4,6,10,18-pentaen-9-yl ester], CO[C@H]1C=CC=C(C)C(=O)Nc2cc(O)c(N=CCN(C)C)c(c2O)C[C@@H](C)C[C@H](OC)[C@H](O)[C@@H](C)/C=C(\C)[C@@H]1OC(=O)NCCN(C)C [(2-Dimethylamino-ethyl)-carbamic acid (4E,6Z)-(13S,14S,17R,19S)-19-(2-dimethylamino-ethylamino)-13-(S)-hydroxy-8,14-dimethoxy-4,12,16-trimethyl-10-(R)-methyl-3,20,22-trioxo-2-aza-bicyclo[16.3.1]docosa-1(21),4,6,10,18-pentaen-9-yl ester], CO[C@H]1C=CC=C(C)C(=O)Nc2cc(O)c(N=CCF)c(c2O)C[C@@H](C)C[C@H](OC)[C@H](O)[C@@H](C)/C=C(\C)[C@@H]1OC(=O)NN [Hydrazinecarboxylic acid (4E,6Z)-(13S,14S,17R,19S)-19-(2-fluoro-ethylamino)-13-(S)-hydroxy-8,14-dimethoxy-4,12,16-trimethyl-10-(R)-methyl-3,20,22-trioxo-2-aza-bicyclo[16.3.1]docosa-1(21),4,6,10,18-pentaen-9-yl ester], CO[C@H]1C=CC=C(C)C(=O)Nc2cc(O)c(N=CCN(C)C)c(c2O)C[C@@H](C)C[C@H](OC)[C@H](O)[C@@H](C)/C=C(\C)[C@@H]1OC(=O)NCC(N)=O [Carbamoylmethyl-carbamic acid (4E,6Z)-(13S,14S,17R,19S)-19-(2-dimethylamino-ethylamino)-13-(S)-hydroxy-8,14-dimethoxy-4,12,16-trimethyl-10-(R)-methyl-3,20,22-trioxo-2-aza-bicyclo[16.3.1]docosa-1(21),4,6,10,18-pentaen-9-yl ester], CO[C@H]1C=CC=C(C)C(=O)Nc2cc(O)c(N3CCC3)c(c2O)C=C(C)C[C@H](OC)[C@H](O)[C@@H](C)/C=C(\C)[C@@H]1OC(=O)NO [Geldanamycin derivative], CO[C@H]1C=CC=C(C)C(=O)Nc2cc(O)c(N=CCF)c(c2O)C[C@@H](C)C[C@H](OC)[C@H](O)[C@@H](C)/C=C(\C)[C@@H]1OC(=O)NO [Geldanamycin derivative], CNC(=O)O[C@H]1/C(C)=C/[C@H](C)[C@@H](O)[C@@H](OC)C[C@H](C)Cc2c(O)c(cc(O)c2N=CCN(C)C)NC(=O)C(C)=CC=C[C@@H]1OC [Methyl-carbamic acid (4E,6Z)-(13S,14S,17R,19S)-19-(2-dimethylamino-ethylamino)-13-(S)-hydroxy-8,14-dimethoxy-4,12,16-trimethyl-10-(R)-methyl-3,20,22-trioxo-2-aza-bicyclo[16.3.1]docosa-1(21),4,6,10,18-pentaen-9-yl ester], CO[C@H]1C=CC=C(C)C(=O)Nc2cc(O)c(N=CCN(C)C)c(c2O)C[C@@H](C)C[C@H](OC)[C@H](O)[C@@H](C)/C=C(\C)[C@@H]1OC(=O)NCCO [(2-Hydroxy-ethyl)-carbamic acid (4E,6Z)-(13S,14S,17R,19S)-19-(2-dimethylamino-ethylamino)-13-(S)-hydroxy-8,14-dimethoxy-4,12,16-trimethyl-10-(R)-methyl-3,20,22-trioxo-2-aza-bicyclo[16.3.1]docosa-1(21),4,6,10,18-pentaen-9-yl ester], CONC(=O)O[C@H]1/C(C)=C/[C@H](C)[C@@H](O)[C@@H](OC)C[C@H](C)Cc2c(O)c(cc(O)c2N=CCN(C)C)NC(=O)C(C)=CC=C[C@@H]1OC [Geldanamycin derivative], CO[C@H]1C=CC=C(C)C(=O)Nc2cc(O)c(N3CCC3)c(c2O)C=C(C)C[C@H](OC)[C@H](O)[C@@H](C)/C=C(\C)[C@@H]1OC(=O)NN [Hydrazinecarboxylic acid (4E,6Z)-(13S,14S,17R,19S)-19-azetidin-1-yl-13-(S)-hydroxy-8,14-dimethoxy-4,12,16-trimethyl-10-(R)-methyl-3,20,22-trioxo-2-aza-bicyclo[16.3.1]docosa-1(21),4,6,10,18-pentaen-9-yl ester]
